Experimental data from ChEMBL document CHEMBL1926632, “Cytotoxic triterpenoid saponins from Lysimachia clethroides” (J Nat Prod, 2011).

How the values were obtained:
Assay type in all cases: functional, cell-based
A549 = assay: Cytotoxicity against human A549 cells by MTT assay
How it was run: (§1)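 MTT read-out following a previously published method. Cell origins: HT-29 colon cancer, HePG2 hepatoma, BGC-823 gastric cancer, A549 lung epithelial, A375 amelanotic melanoma, all human. Paclitaxel served as positive control in the same panel.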

HT-29 = assay: Cytotoxicity against human HT-29 cells by MTT assay; how it was run: as §1
BGC-823 = assay: Cytotoxicity against human BGC823 cells by MTT assay; how it was run: as §1
HepG2 = assay: Cytotoxicity against human HepG2 cells by MTT assay; how it was run: as §1
A-375 = assay: Cytotoxicity against human A375 cells by MTT assay; how it was run: as §1

SMILES	IC50 (A549) [nM]	IC50 (HT-29) [nM]	IC50 (BGC-823) [nM]	IC50 (HepG2) [nM]	IC50 (A-375) [nM]
C[C@@H]1O[C@@H](O[C@H]2[C@H](O[C@H]3CO[C@@H](O[C@H]4CC[C@]5(C)[C@H]6CC[C@]78OC[C@@]9(CCC(C)(C)C[C@H]97)C(=O)C[C@@]8(C)[C@]6(C)CC[C@H]5C4(C)C)[C@H](O[C@@H]4O[C@H](CO)[C@@H](O)[C@H](O)[C@H]4O)[C@H]3O)O[C@H](CO)[C@@H](O)[C@@H]2O)[C@H](O)[C@H](O)[C@H]1O [CLETHROIDOSIDE C]	2620	1990	1930	1480	1140
CC(=O)OC[C@H]1O[C@@H](O[C@H]2[C@H](O[C@H]3CC[C@]4(C)[C@H]5CC[C@]67OC[C@@]8(CCC(C)(C)C[C@H]86)[C@H](O)C[C@@]7(C)[C@]5(C)CC[C@H]4C3(C)C)OC[C@H](O[C@@H]3O[C@H](CO)[C@@H](O)[C@H](O)[C@H]3O[C@@H]3O[C@@H](C)[C@H](O)[C@@H](O)[C@H]3O)[C@@H]2O)[C@H](O)[C@@H](O)[C@@H]1O [CLETHROIDOSIDE E]	> 10000	1400	8050	6260	> 10000
CC(=O)O[C@H]1C(=O)[C@@]2(C)[C@H]([C@H](OC(=O)c3ccccc3)[C@]3(O)C[C@H](OC(=O)[C@H](O)[C@@H](NC(=O)c4ccccc4)c4ccccc4)C(C)=C1C3(C)C)[C@]1(OC(C)=O)CO[C@@H]1C[C@@H]2O [PACLITAXEL]	44.9	3.94	–	4.4	4.9
CC1(C)CC[C@]23CO[C@@]4(CC[C@@H]5[C@@]6(C)CC[C@H](O[C@@H]7OC[C@H](O[C@@H]8O[C@H](CO)[C@@H](O)[C@H](O)[C@H]8O[C@@H]8OC[C@@H](O)[C@H](O)[C@H]8O)[C@H](O)[C@H]7O[C@@H]7O[C@H](CO)[C@@H](O)[C@H](O)[C@H]7O)C(C)(C)[C@@H]6CC[C@@]5(C)[C@]4(C)CC2=O)[C@@H]3C1 [CLETHROIDOSIDE D]	2360	1980	1360	1730	1910
CC1(C)CC[C@]23CO[C@@]4(CC[C@@H]5[C@@]6(C)CC[C@H](O[C@@H]7OC[C@H](O[C@@H]8O[C@H](CO)[C@@H](O)[C@H](O)[C@H]8O[C@@H]8OC[C@@H](O)[C@H](O)[C@H]8O)[C@H](O)[C@H]7O[C@@H]7O[C@H](CO)[C@@H](O)[C@H](O)[C@H]7O)C(C)(C)[C@@H]6CC[C@@]5(C)[C@]4(C)C[C@H]2O)[C@@H]3C1 [LYSIKOKIANOSIDE 1]	1910	1960	1750	1000	1940
CC1(C)[C@@H](O[C@@H]2OC[C@H](O[C@@H]3O[C@H](CO)[C@@H](O)[C@H](O)[C@H]3O)[C@H](O)[C@H]2O[C@@H]2O[C@H](CO)[C@@H](O)[C@H](O)[C@H]2O)CC[C@]2(C)[C@H]3CC[C@]45OC[C@@]6(CC[C@](C)(CO)C[C@H]64)[C@H](O)C[C@@]5(C)[C@]3(C)CC[C@@H]12 [ARDISIANOSIDE E]	2470	1810	1140	750	1710
CC(=O)O[C@H]1[C@H](OC(C)=O)[C@]23CO[C@@]4(CC[C@@H]5[C@@]6(C)CC[C@H](O[C@@H]7OC[C@H](O[C@@H]8O[C@H](CO)[C@@H](O)[C@H](O)[C@H]8O[C@@H]8OC[C@@H](O)[C@H](O)[C@H]8O)[C@H](O)[C@H]7O[C@@H]7O[C@H](CO)[C@@H](O)[C@H](O)[C@H]7O)C(C)(C)[C@@H]6CC[C@@]5(C)[C@]4(C)C[C@H]2O)[C@@H]3CC1(C)C [CLETHROIDOSIDE F]	2280	2040	1950	1260	2190
C[C@@H]1O[C@@H](O[C@H]2[C@H](O[C@H]3CO[C@@H](O[C@H]4CC[C@]5(C)[C@H]6CC[C@]78OC[C@@]9(CCC(C)(C)C[C@H]97)[C@H](O)C[C@@]8(C)[C@]6(C)CC[C@H]5C4(C)C)[C@H](O[C@@H]4O[C@H](CO)[C@@H](O)[C@H](O)[C@H]4O)[C@H]3O)O[C@H](CO)[C@@H](O)[C@@H]2O)[C@H](O)[C@H](O)[C@H]1O	1950	1960	2070	990	2130
